The text below walks through data of ChEMBL document CHEMBL1140128 (J Med Chem, 2008).

Activity calls are given as the source filed them. The calls are words filed in the database; no cut-off is given here.

Assay [1] has as its target T1, Melanocortin receptor 4 (Mus musculus, UniProt P56450). In words: Agonist activity at mouse MC4R expressed in HEK293 cells by CRE/beta-galactosidase reporter gene assay. It is filed as functional, cell-based. In short, it runs like this: (§1)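 HEK293 cells stably expressing the mouse receptor (G418 selection) were transfected with CRE/β-galactosidase reporter. After 48 h they were stimulated for 6 h with peptide (10^-4–10^-12 M) in DMEM with 0.1 mg/mL BSA and 0.1 mM IBMX. Lysates were read with ONPG substrate at OD405 and normalized to protein (OD595) and to a 10^-4 M forskolin control.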
On the technique in general: A reporter such as luciferase makes a cellular process visible.

For assay [2], the target named is Melanocortin receptor 4 (Mus musculus) (UniProt P56450). In words: Agonist activity at mouse MC4R expressed in HEK293 cells by CRE/beta-galactosidase reporter gene assay relative to Ac-His-DPhe7-Arg-Trp-NH2 peptide. It is filed as functional, cell-based. In short, it runs like this:
as §1

Assay [3] concerns the target Melanocortin receptor 5 (Mus musculus) (UniProt P41149). Put plainly: Agonist activity at mouse MC5R expressed in HEK293 cells by CRE/beta-galactosidase reporter gene assay relative to Ac-His-DPhe7-Arg-Trp-NH2 peptide. It is filed as functional, cell-based. In short, it runs like this:
as §1

The target in assay [4] is Melanocyte-stimulating hormone receptor (Mus musculus, UniProt Q01727). In words: Agonist activity at mouse MC1R expressed in HEK293 cells by CRE/beta-galactosidase reporter gene assay. It counts as functional, cell-based. In short, it runs like this:
(§2)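 HEK293 cells stably expressing the mouse receptor (G418 selection) were transfected with CRE/β-galactosidase reporter. Lysates were read with ONPG substrate at OD405 and normalized to protein (OD595) and to a 10^-4 M forskolin control.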

For assay [5], the target named is Melanocortin receptor 3 (Mus musculus) (UniProt P33033). In words: Agonist activity at mouse MC3R expressed in HEK293 cells by CRE/beta-galactosidase reporter gene assay relative to Ac-His-DPhe7-Arg-Trp-NH2 peptide. It is filed as functional, cell-based. An outline of the steps: as §1
The target in assay [6] is T2, Melanocortin receptor 3 (Mus musculus, UniProt P33033). In words: Agonist activity at mouse MC3R expressed in HEK293 cells by CRE/beta-galactosidase reporter gene assay. It is filed as functional, cell-based. An outline of the steps: as §2
In assay [7] the target is Melanocyte-stimulating hormone receptor (Mus musculus) (UniProt Q01727). In words: Agonist activity at mouse MC1R expressed in HEK293 cells by CRE/beta-galactosidase reporter gene assay relative to Ac-His-DPhe7-Arg-Trp-NH2 peptide. It counts as functional, cell-based. An outline of the steps:
as §1

Assay [8] has as its target Melanocortin receptor 5 (Mus musculus, UniProt P41149). Put plainly: Agonist activity at mouse MC5R expressed in HEK293 cells by CRE/beta-galactosidase reporter gene assay. It counts as functional, cell-based. An outline of the steps: as §1
Assay [9] deals with T2, Melanocortin receptor 3. Put plainly: Antagonist activity at mouse MC3R expressed in HEK293 cells assessed as effect on MT2 peptide-induced response by CRE/beta-galactosidase reporter gene assay. Particulars: for Kb: read-out: pA2 (converted). It is filed as functional, cell-based. An outline of the steps:
(§3)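 Mouse MC3R HEK293 stable line carrying transfected CRE/β-galactosidase reporter, 6 h stimulation in IBMX-containing medium. Peptides tested for dose-dependent competitive displacement of MTII agonist at up to 10 μM (footnote: up to 100 μM).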

For assay [10], the species on record is Mus musculus. In words: Selectivity for mouse MC4R over mouse MC3R by CRE/beta-galactosidase reporter gene assay.
Assay [11] is filed under the species Mus musculus. Put plainly: Selectivity for mouse MC4R over mouse MC1R by CRE/beta-galactosidase reporter gene assay.
The target of assay [12] is Melanocortin receptor 3 (Mus musculus) (UniProt P33033). Put plainly: Agonist activity at mouse MC3R expressed in HEK293 cells up to 100 uM by CRE/beta-galactosidase reporter gene assay. It counts as functional, cell-based. An outline of the steps: as §1
Assay [13] has the same target. Put plainly: Antagonist activity at mouse MC3R expressed in HEK293 cells assessed as effect on MT2 peptide-induced response up to 100 uM by CRE/beta-galactosidase reporter gene assay. It counts as functional, cell-based. In short, it runs like this: as §3
Assay [14] concerns the target T1, Melanocortin receptor 4. In words: Antagonist activity at mouse MC4R expressed in HEK293 cells assessed as effect on MT2 peptide-induced response by CRE/beta-galactosidase reporter gene assay. It is filed as functional, cell-based. Conditions: read-out: pA2 (converted).

Sequence of Melanocyte-stimulating hormone receptor (Q01727 whole entry): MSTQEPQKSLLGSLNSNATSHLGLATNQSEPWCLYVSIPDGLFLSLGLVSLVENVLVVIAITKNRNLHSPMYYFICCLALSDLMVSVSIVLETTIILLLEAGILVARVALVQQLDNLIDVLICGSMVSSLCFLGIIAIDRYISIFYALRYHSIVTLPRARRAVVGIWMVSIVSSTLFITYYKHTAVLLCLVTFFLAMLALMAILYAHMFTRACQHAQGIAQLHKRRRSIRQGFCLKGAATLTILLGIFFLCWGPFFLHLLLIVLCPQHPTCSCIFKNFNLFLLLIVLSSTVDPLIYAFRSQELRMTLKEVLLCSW
Sequence of Melanocyte-stimulating hormone receptor (Mus musculus) (Q01727 whole entry, looked up): as the sequence (Q01727 whole entry) above
Sequence of Melanocortin receptor 5 (Mus musculus) (P41149 whole entry): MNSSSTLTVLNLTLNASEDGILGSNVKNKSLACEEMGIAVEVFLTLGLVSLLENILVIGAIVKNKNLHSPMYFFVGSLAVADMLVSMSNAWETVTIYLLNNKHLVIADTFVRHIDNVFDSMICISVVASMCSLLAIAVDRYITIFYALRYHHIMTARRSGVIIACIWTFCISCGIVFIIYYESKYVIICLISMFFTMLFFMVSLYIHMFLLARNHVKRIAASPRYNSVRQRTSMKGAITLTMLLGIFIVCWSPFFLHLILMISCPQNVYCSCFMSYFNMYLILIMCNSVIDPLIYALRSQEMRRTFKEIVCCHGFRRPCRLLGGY
Sequence of Melanocortin receptor 5 (P41149 whole entry): as above
Sequence of Melanocortin receptor 4 (Mus musculus) (P56450 whole entry): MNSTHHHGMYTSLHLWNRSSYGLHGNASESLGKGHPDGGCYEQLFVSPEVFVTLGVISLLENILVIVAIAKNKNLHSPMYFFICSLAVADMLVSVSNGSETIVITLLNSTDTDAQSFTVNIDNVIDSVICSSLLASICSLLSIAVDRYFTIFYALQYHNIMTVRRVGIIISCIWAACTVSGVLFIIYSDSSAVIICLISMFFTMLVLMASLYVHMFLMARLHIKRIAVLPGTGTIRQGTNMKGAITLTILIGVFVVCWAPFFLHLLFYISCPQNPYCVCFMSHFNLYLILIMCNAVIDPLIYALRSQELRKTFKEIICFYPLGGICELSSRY
T1 sequence (P56450 whole entry): as above
T2 sequence (P33033 whole entry): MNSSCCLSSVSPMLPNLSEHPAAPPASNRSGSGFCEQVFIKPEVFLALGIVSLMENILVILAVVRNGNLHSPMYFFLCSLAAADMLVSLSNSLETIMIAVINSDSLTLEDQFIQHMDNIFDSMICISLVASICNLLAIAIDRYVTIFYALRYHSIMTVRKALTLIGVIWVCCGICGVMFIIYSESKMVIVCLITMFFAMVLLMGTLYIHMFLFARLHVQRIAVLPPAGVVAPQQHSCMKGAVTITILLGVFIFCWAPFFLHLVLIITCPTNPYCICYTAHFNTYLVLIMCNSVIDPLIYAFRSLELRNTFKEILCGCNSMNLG
Sequence of Melanocortin receptor 3 (Mus musculus) (P33033 whole entry): as above

As usually defined, the EC50 is the midpoint of the concentration-response curve. A high value points to a need for much substance. With `CC(=O)N[C@@H](Cc1cnc[nH]1)C(=O)N[C@H](Cc1ccc(O)cc1)C(=O)N[C@@H](CCCNC(=N)N)C(=O)N[C@@H](Cc1c[nH]c2ccccc12)C(N)=O`, the 50% effective concentration (EC50) in assay [1] was determined as 390 nM; in [4], 2600 nM; in assay [6], 12500 nM; in assay [8], 730 nM. Further, the fold change (FC) in [2] is 171; in assay [3], 223; in assay [5], 99; in assay [7], 23.
For `CC(=O)N[C@@H](Cc1cnc[nH]1)C(=O)N[C@H](Cc1ccc(N)cc1)C(=O)N[C@@H](CCCNC(=N)N)C(=O)N[C@@H](Cc1c[nH]c2ccccc12)C(N)=O`, the fold change (FC) in assay [2] stood at 96; in [3], 69; in assay [5] it was 130; in assay [7] it was 21.
`CC(=O)N[C@@H](Cc1cnc[nH]1)C(=O)N[C@H](Cc1ccc(C(=O)c2ccccc2)cc1)C(=O)N[C@@H](CCCNC(=N)N)C(=O)N[C@@H](Cc1c[nH]c2ccccc12)C(N)=O`: the EC50 in assay [1] turned out to be 63.8 nM; in assay [4], 180 nM; in assay [8], 51.1 nM.
As for `CC(=O)N[C@@H](Cc1cnc[nH]1)C(=O)N[C@H](Cc1ccc(N)cc1)C(=O)N[C@@H](CCCN=C(N)N)C(=O)N[C@@H](Cc1c[nH]c2ccccc12)C(N)=O`, the EC50 in assay [8] worked out at 226 nM.
A word on the Ki: it is the dissociation constant of the complex between target and ligand, obtained from inhibition or displacement. Turning to `CC(=O)N[C@@H](Cc1cnc[nH]1)C(=O)N[C@H](Cc1ccc(C(F)(F)F)cc1)C(=O)N[C@@H](CCCNC(=N)N)C(=O)N[C@@H](Cc1c[nH]c2ccccc12)C(N)=O`, in [9], the Ki is 6170 nM and the Kb was 162 nM.
`CC(=O)N[C@@H](Cc1cnc[nH]1)C(=O)N[C@H](Cc1ccc(F)cc1)C(=O)N[C@@H](CCCNC(=N)N)C(=O)N[C@@H](Cc1c[nH]c2ccccc12)C(N)=O`: the Ratio EC50 in assay [10] and in [11] was 200 each time. For the same molecule, the fold change (FC) in assay [5] and in assay [7] was -2 throughout.
For `CC(=O)N[C@@H](Cc1cnc[nH]1)C(=O)N[C@H](Cc1ccc([N+](=O)[O-])cc1)C(=O)N[C@@H](CCCNC(=N)N)C(=O)N[C@@H](Cc1c[nH]c2ccccc12)C(N)=O`, the fold change (FC) in [5] is 5.
Turning to `CC(=O)N[C@@H](Cc1cnc[nH]1)C(=O)N[C@H](Cc1ccc(C(C)(C)C)cc1)C(=O)N[C@@H](CCCNC(=N)N)C(=O)N[C@@H](Cc1c[nH]c2ccccc12)C(N)=O`, the result in assay [12] and in assay [13] was inactive.
As to `CC(=O)N[C@@H](Cc1cnc[nH]1)C(=O)N[C@H](Cc1ccc(Br)cc1)C(=O)N[C@@H](CCCNC(=N)N)C(=O)N[C@@H](Cc1c[nH]c2ccccc12)C(N)=O`, in assay [9], the inhibition constant Ki worked out at 350 nM and the Kb is 28.8 nM.
Turning to `CC(=O)N[C@@H](Cc1cnc[nH]1)C(=O)N[C@H](Cc1ccccc1)C(=O)N[C@@H](CCCNC(=N)N)C(=O)N[C@@H](Cc1c[nH]c2ccccc12)C(N)=O`, the fold change (FC) in assay [2], in assay [3], in assay [5] and in assay [7] was 1 throughout.
`CC(=O)N[C@@H](Cc1cnc[nH]1)C(=O)N[C@H](Cc1ccc(Cl)cc1)C(=O)N[C@@H](CCCNC(=N)N)C(=O)N[C@@H](Cc1c[nH]c2ccccc12)C(N)=O`: the fold change (FC) in assay [3] was -2. Moreover, the Ratio EC50 in assay [10] and in [11] was 200 throughout.
For the molecule `CC(=O)N[C@@H](Cc1cnc[nH]1)C(=O)N[C@H](Cc1ccc(F)cc1)C(=O)N[C@@H](CCCN=C(N)N)C(=O)N[C@@H](Cc1c[nH]c2ccccc12)C(N)=O`, the EC50 in assay [4] was 53.7 nM.
Take `CC(=O)N[C@@H](Cc1cnc[nH]1)C(=O)N[C@H](Cc1cccc(Cl)c1)C(=O)N[C@@H](CCCNC(=N)N)C(=O)N[C@@H](Cc1c[nH]c2ccccc12)C(N)=O`: the Ratio EC50 in assay [10] was 140.
With `CC(=O)N[C@@H](Cc1cnc[nH]1)C(=O)N[C@H](Cc1ccc(Cl)c(Cl)c1)C(=O)N[C@@H](CCCNC(=N)N)C(=O)N[C@@H](Cc1c[nH]c2ccccc12)C(N)=O`, the fold change (FC) in assay [7] turned out to be 1.
As to `CC(=O)N[C@H](Cc1cnc[nH]1)C(=O)NC(Cc1ccc2ccccc2c1)C(=O)N[C@@H](CCCNC(=N)N)C(=O)N[C@@H](Cc1c[nH]c2ccccc12)C(N)=O` (stereo in doubt), the Ki in [9] was 5010 nM.
Regarding `CC(=O)N[C@@H](Cc1cnc[nH]1)C(=O)N[C@H](Cc1ccccc1)C(=O)N[C@@H](CCCN=C(N)N)C(=O)N[C@@H](Cc1c[nH]c2ccccc12)C(N)=O`, the EC50 in [1] was 2.28 nM; in [8] it was 3.26 nM. In assay [14], the Kb was 5.01 nM.
`CC(=O)N[C@@H](Cc1cnc[nH]1)C(=O)N[C@H](Cc1ccc(C#N)cc1)C(=O)N[C@@H](CCCNC(=N)N)C(=O)N[C@@H](Cc1c[nH]c2ccccc12)C(N)=O`: the EC50 in assay [1] stood at 2.84 nM. The fold change (FC) in assay [3] was found to be 1.
As for `CC(=O)N[C@@H](Cc1cnc[nH]1)C(=O)N[C@H](Cc1ccc(Cl)c(Cl)c1)C(=O)N[C@@H](CCCN=C(N)N)C(=O)N[C@@H](Cc1c[nH]c2ccccc12)C(N)=O`, in [9], the Ki was found to be 260 nM and the Kb is 38 nM.
With `CC(=O)N[C@@H](Cc1cnc[nH]1)C(=O)N[C@H](Cc1ccc(C)cc1)C(=O)N[C@@H](CCCNC(=N)N)C(=O)N[C@@H](Cc1c[nH]c2ccccc12)C(N)=O`, the fold change (FC) in [2] and in assay [3] was 2 throughout.
